Experimental data reported in PMC2858377 (Nature structural & molecular biology, 2009).
Entries after “also recorded” stand apart in the source; their conditions may differ. Blank lines part the entries; values can stand above or below the molecule they belong to.

Experiments:
[1] = test system: cellular distribution of AUF1 and hnRNPA1 in HIRc-B cells; assay: AUF1 and hnRNPA1 cellular distribution, HIRc-B cells; format: cell-based; details: insulin 10^−6 M, 1h
[2] = test system: nuclear/cytoplasmic distribution of KSRP in HIRc-B cells; assay: KSRP sub-cellular localization, HIRc-B cells; format: cell-based; details: insulin 10^−6 M, 1h; nuclear and cytoplasmic extracts
[3] = molecular target: T1, 14-3-3ζ (Homo sapiens, UniProt P63104); assay: Isothermal titration calorimetry of KH1-derived peptides with 14-3-3ζ; format: binding; details: ITC, 200 μM 14-3-3ζ, 2 mM peptide, 30°C
T1 sequence (P63104 1-245): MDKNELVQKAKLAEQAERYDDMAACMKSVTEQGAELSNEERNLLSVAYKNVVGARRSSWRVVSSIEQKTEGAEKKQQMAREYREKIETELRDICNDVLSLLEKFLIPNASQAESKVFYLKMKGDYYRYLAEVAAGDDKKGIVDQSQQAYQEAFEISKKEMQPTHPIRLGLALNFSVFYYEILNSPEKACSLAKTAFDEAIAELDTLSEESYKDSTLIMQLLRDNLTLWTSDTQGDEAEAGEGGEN
In short: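 14-3-3ζ was dialysed into 10 mM Tris pH 7.4, 50 mM NaCl, 1 mM TCEP. It was titrated with phosphorylated or unphosphorylated KH1-derived peptide dissolved in the dialysis buffer, in a VP-ITC microcalorimeter. Concentrations given are 200 μM protein and 2 mM peptide; all runs were at 30 °C.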

[4] = test system: AKT1; assay: In vitro phosphorylation by AKT kinase; format: biochemical; details: 100 μM KH1, 1 μg recombinant active AKT1, 37°C, 48 hours
[5] = CD spectroscopy / thermal unfolding; format: physicochemical
[6] = Folding state by NMR; format: physicochemical; details: for folding state (in words): SOFAST 15N-1H HMQC, 10 mM Tris-HCl pH 7.4, 50 mM NaCl, 1 mM TCEP
In short: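 KH1 (residues 130–218) was phosphorylated with active AKT1 and separated from unphosphorylated protein by gel filtration, with identity confirmed by mass spectrometry. Samples were exchanged into 10 mM Tris-HCl pH 7.4, 50 mM NaCl, 1 mM TCEP and examined by 15N-HSQC / SOFAST HMQC. Phospho-KH1 was then dephosphorylated with 100 U λ phosphatase (60 min, 37 °C), re-purified and re-examined. Heat-inactivated AKT1 and S193A mutant served as controls.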

[7] = molecular target: T1, 14-3-3ζ; assay: SOFAST 15N-1H HMQC NMR titration of 14-3-3 into 15N-labelled KH1 / phospho-KH1; format: binding; details: 15 μM KH1 or phospho-KH1, KH:14-3-3 1:2 ratio
In short: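 15N-labelled KH1 or AKT1-phosphorylated KH1 in 10 mM Tris-HCl pH 7.4, 50 mM NaCl, 1 mM TCEP was mixed with 14-3-3ζ at a 1:2 ratio. SOFAST 15N-HMQC spectra were superimposed on free-domain spectra to track resonance broadening. For competition, the phosphorylated KH1 peptide was added to the phospho-KH1–14-3-3 complex at a 1:2:10 ratio.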

[8] = test system: KSRP KH2; assay: KH1–KH2 inter-domain interaction by 15N-HSQC NMR; format: binding, human; details: 15N-HSQC of KH1_143–218, KH2_233-305 and KH12_143–305
[9] = test system: AU-rich RNA targets; assay: KH domain–RNA binding by 15N-HSQC NMR titration
In short: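 Chemically synthesised RNA hexamers, used without further purification, were titrated into the 15N-labelled KH domain sample. 15N-HSQC spectra were acquired across the titration, with the protein in Tris-HCl pH 7.4/NaCl/TCEP buffer at 27°C.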

Molecule: insulin: insulin treatment induces AKT activation in HIRc-B cells
effect on AUF1 and hnRNPA1 distribution [1]: did not affect the cellular distribution of the ribo-nucleoproteins AUF1 and hnRNPA1
KSRP localization [2]: AKT activation promotes nuclear localization of KSRP

B2: phospho-KH1: KSRP KH1 phosphorylated by AKT kinase at Ser193 (protein)
chain: ISSQLGPIHPPPRTSMTEEYRVPDGMVGLIIGRGGEQINKIQQDSGCKVQISPDSGGLPERSVSLTGAPESVQKAKMMLDDIVSRGRGG
modifications: phosphoserine at 193; 15N-labelled
effect of temperature on CD spectrum ([5]; CD at 20, 40, 60, 80 and 95 °C): The spectrum of the protein does not change with temperature; also recorded: The spectra do not change substantially at increasing temperatures
apparent percentage of unfolded peptidic chain ([5]; CD, 20 °C, range expected for fully unfolded proteins 69.8-89.9 %): 79.9%
folding state (in words) [6]: unfolded
folding state (in words) ([6]; listed as phosphorylated protein): essentially unfolded
folding after de-phosphorylation (in words) ([6]; SOFAST HMQC after λ protein phosphatase, 100 Units, 60 minutes, 37 °C): removal of the phosphate group leads to complete refolding of the protein
interaction with 14-3-3 (change in spectrum) [7]: Selected resonances broaden substantially; also recorded: interacts with the protein
interaction with 14-3-3 (change in spectrum) ([7]; listed as phosphorylated KH1): strong selective decrease in the intensity of the NMR signal of a small number of resonances

The next lines start with results.

binding to 14-3-3ζ (in words) [3]: no binding is observed
Molecule: non phosphorylated peptide: KH1-derived non-phosphorylated peptide used in ITC (YGLPERSVSLTGAPES)

phosphorylation efficiency [4]: ~ 90%
interaction with 14-3-3 (change in spectrum) ([7]; listed as Non-phosphorylated KH1): not recognized by 14-3-3
Kd ([9]; read-out: Kd for AU-rich RNA, 5′-UAUUUA-3′ and 5′-UAUUAU-3′ RNAs, 25 μM 15N-labeled KH domain, 10 mM Tris-HCl pH 7.4, 100 mM NaCl, 1 mM TCEP, 27°C, too low to be accurately measured): > 1 mM
B1: KH1: first KH domain of human KSRP (Ile130–Gly218) (protein)
chain: B2 chain
modifications: 15N-labelled
fraction of unfolded protein ([5]; 37°C): ~ 16%
folding state (in words) [6]: folded
interaction with 14-3-3 (change in spectrum) [7]: the two proteins are not interacting; also recorded: No appreciable change is observed in the spectrum of the domain
interaction of KH1 with KH2 (in words) [8]: KH1 and KH2 do not interact in a stable and specific way
affinity for AU-rich sequences (in words) ([9]; compared with the other KH domains): affinity substantially lower than that of the other KH domains
